The results in this text go back to ChEMBL document CHEMBL3124905, “Isothiocoumarin-3-carboxylic acid derivatives: synthesis, anticancer and antitrypanosomal activity evaluation” (Eur J Med Chem, 2014).

Data set [1] deals with Trypanosoma brucei brucei. The experiment in a line: Antitrypanosomal activity against bloodstream form of Trypanosoma brucei brucei strain 90-13 assessed as inhibition of parasite growth at 1 ug/ml after 72 hrs by resazurin reduction test. It is filed as functional. Particulars: strain 90-13, 72 h. Put shortly: (§1)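 Trypanosoma brucei brucei 90-13 bloodstream forms, grown in HMI9 with 10% FCS at 37 °C under 5% CO2. Log-phase parasites were seeded at 10^5 cells/mL with or without inhibitor, with stocks prepared in DMSO. After 72 h, resazurin was added and fluorescence was read at 530/590 nm after a further 4 h. Percent growth inhibition was calculated versus drug-free parasites, with DMSO as control.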

In data set [2] the test system is Trypanosoma brucei brucei. The experiment in a line: Antitrypanosomal activity against bloodstream form of Trypanosoma brucei brucei strain 90-13 assessed as inhibition of parasite growth at 10 ug/ml after 72 hrs by resazurin reduction test. The class given is functional. Particulars: strain 90-13, 72 h. Put shortly:
as §1
Background: The colour change of resazurin is a common sign of viable cells or microbes.

In a further data set the test system is NCI-H460. The experiment in a line: Anticancer activity against human NCI-H460 cells assessed as cell growth at 100 uM after 48 hrs by SRB assay. The class given is functional. Particulars: NCI-H460, 48 h, read-out: Activity. In outline:
(§2)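 NCI one-dose primary screen on a three-line panel (breast MCF7, lung NCI-H460, CNS SF-268). Cells were inoculated and preincubated 24–48 h, then exposed to a single concentration of 10−4 M for 48 h. The endpoint was sulforhodamine B protein staining, and results are expressed as percent growth relative to untreated control cells. Negative values denote cytotoxicity.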

The next data set has as its system SF-268. The experiment in a line: Anticancer activity against human SF268 cells assessed as cell growth at 100 uM after 48 hrs by SRB assay. The class given is functional. Particulars: SF-268, 48 h, read-out: Activity. Put shortly: as §2
Data set [3] can be described thus: Acute toxicity in ip dosed white mouse. Particulars: in vivo. The class given is organism-based. In outline: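 White male mice, 23-25 g, dosed intraperitoneally with compound dissolved in 0.9% NaCl saline plus 1-2 drops Polysorbate 80 (Tween-80). Solutions prepared immediately before use. Doses ranged 100-1000 mg/kg, testing 4 or 5 doses with 6 animals per dose. LD50 derived by the Litchfield-Wilcoxon method.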

Another data set deals with MCF7. The experiment in a line: Anticancer activity against human MCF7 cells assessed as cell growth at 100 uM after 48 hrs by SRB assay. Particulars: MCF7, 48 h, read-out: Activity. The class given is functional. Put shortly: as §2
For orientation: Sulforhodamine B stains cellular protein and so reports cell mass.

By inhibition is commonly meant the share of the control response that was lost under treatment. By LD50 is commonly meant the dose at which mortality reaches 50%. A higher LD50 goes with lower toxicity. As for `COc1ccc2cc(C(=O)Nc3ccc(S(N)(=O)=O)cc3)sc(=O)c2c1OC`, the inhibition at 1 µg/mL in data set [1] turned out to be 59.8%. Also, the inhibition at 10 µg/mL in data set [2] is more than 50%. Further, the growth at 100 µM in the data set on NCI-H460 is 97%; in the data set with SF-268 it was 74%; in the data set with MCF7, 72%. Further, the LD50 in data set [3] turned out to be 870 mg/kg.

Regarding `O=C(Nc1cccc2ccccc12)c1cc2ccccc2c(=O)s1`, in data set [1], the inhibition at 1 µg/mL was 60.8%. Moreover, the inhibition at 10 µg/mL in data set [2] is more than 50%. This compound also yielded a median lethal dose (LD50) in data set [3] of 410 mg/kg.
